# Compounds with a hit are over-represented: about 3.7% of the library has one in this group of screens.
# HCV core dimer – blocks dimerization of HCV core protein; TR-FRET GST/Flag-core106 dimerization, 1536-well; inhibition, % at 5 µM; hit rate 0.33% among 300,000; AID 1899;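 active = inhibition above the mean of all tested compounds plus 3 SD, set per screening campaign, cut at about 45% in these data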
#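 System: GST/Flag-tagged HCV core106 proteins. Incubation: compound-protein-antibody incubation 4 h at 22.5 °C. Technique: HTRF with 340 nm excitation, 617/671 nm emission. Medium: KF-containing HEPES buffer, pH 7.45, DTT, CHAPS, BSA. Read-out: inhibition (%) from 671 over 617 nm ratio. Also added: Eu(K)-anti-GST 90 ng/mL plus XL665-anti-Flag 1 µg/mL.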
# HCV NS3 hel inh – HCV NS3 helicase inhibition. NS3 helicase DNA unwinding, Cy5 molecular beacon fluorescence. inhibition, % at 10.9 µM. hit rate 0.56% among 290,000;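 active = inhibition above the mean of all tested compounds plus 3 SD, set per campaign, cut at about 35% in these data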;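 also: 0% = DMSO wells and 100% = thioflavine S control wells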
#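 Material: hepatitis C virus NS3 helicase domain fragment enzyme; measured by: Cy5 fluorescence, 0 and 60 min reads; control set: DMSO and thioflavine S; incubation: 60 min unwinding reaction at 25 °C after ATP addition; read-out basis: % inhibition from 60/0 min fluorescence ratio, DMSO 0%, thioflavine S 100%; repeats: singlicate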
# TAAR1 antagonist – antagonists of human TAAR1; AID 624466; Q96RJ0; inhibition, % at 3 µM; CHO RD-HGA16 TAAR1, Fluo-8 calcium fluorescence, antagonist; hit rate 1.5% among 360,000;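 active = inhibition above a per-plate cutoff, the mean inhibition of test compounds on that plate plus 3 SD, cut at about 49% in these data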;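 also: 0% = DMSO plus EC80 beta-PEA response and 100% = DMSO alone without agonist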
# Target sequence (Q96RJ0 whole entry, looked up): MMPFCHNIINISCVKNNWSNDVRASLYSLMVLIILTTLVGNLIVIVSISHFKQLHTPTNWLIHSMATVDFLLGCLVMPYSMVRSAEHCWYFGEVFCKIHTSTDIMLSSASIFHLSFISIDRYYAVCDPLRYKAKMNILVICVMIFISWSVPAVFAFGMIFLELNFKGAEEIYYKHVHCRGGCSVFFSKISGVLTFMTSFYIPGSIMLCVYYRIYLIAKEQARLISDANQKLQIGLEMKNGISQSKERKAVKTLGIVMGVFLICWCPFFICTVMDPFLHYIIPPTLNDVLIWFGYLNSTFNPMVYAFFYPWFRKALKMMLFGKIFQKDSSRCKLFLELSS
#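 Material: RD-HGA16 CHO cells with stable hTAAR1 and Gα16; Dosing: single nominal final test compound concentration of 3 µM; Schedule: seeding 17-24 h prior, 75-min 37 °C, 30-min RT dye loading; Detection: kinetic Fluo-8 calcium fluorescence measurement; Measure: % inhibition from peak post-agonist over basal fluorescence ratio; Benchmarks: vehicle and agonist controls.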
# TAAR1 agonist – human TAAR1 agonism. Q96RJ0. CHO RD-HGA16 TAAR1, Fluo-8 calcium fluorescence; vehicle wells 0%, saturating PEA agonist 100%. activation, % at 3 µM. hit rate 0.99% among 360,000;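 active = activation above the mean activation of all test compounds in the run plus 3 SD, cut at about 38% in these data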
#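 Repeats: no replicates (n 1) | Material: CHO-derived RD-HGA16 cells with stable Gα16 and human TAAR1 | Technique: Kinetic Fluo-8 calcium fluorescence | Schedule: 17-24 h seeding, 75 min 37 °C dye, 30 min RT | Evaluation: % activation from peak over basal fluorescence ratio, DMSO-to-PEA scaled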
# rCAG binder – binds r(CAG) RNA repeats; r(CAG) RNA repeat, TO-PRO-1 dye displacement fluorescence; inhibition, % at 3 µM; hit rate 1.3% among 370,000; AID 651821;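 active = inhibition above the plate cutoff, the mean of all test compounds on that plate plus 3 SD, cut at about 35% in these data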;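 also: 0% = DMSO alone and 100% = 100 µM mitoxantrone as full dye displacement; higher means more dye released from RNA so lower well fluorescence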
# TAAR1 nonsel count – counter-screen for TAAR1 antagonists: nonselective antagonists. shares compounds with TAAR1 antagonist. counterscreen cell line, calcium fluorescence, antagonist mode. inhibition, % at 3 µM. hit rate 77% among 2,400. AID 651780; in the data active = inhibition above about 22%;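 also: CHO-Ga16 host cells stimulated with ATP at an EC80 level; 0% = agonist EC80 plus vehicle and 100% = vehicle without agonist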
# TAAR1 ant conf – confirmation of human TAAR1 antagonists; TAAR1-expressing cells, fluorescence antagonist read-out; hit rate 40% among 2,400; shares compounds with TAAR1 antagonist; inhibition, % at 3 µM; AID 651785; in the data active = inhibition above about 49%;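 also: CHO-Ga16 host cells challenged with agonist PEA near its EC80; 0% = agonist at EC80 plus vehicle and 100% = vehicle with no agonist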
# Ga16 ag counter – nonselective Ga16 agonist in TAAR1 antagonist counter-screen | shares compounds with TAAR1 antagonist | Ga16-expressing cells, calcium fluorescence, agonist counterscreen | activation, % at 3 µM | hit rate 18% among 2,400 | AID 651953; in the data active = activation above about 12%;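 also: 0% = vehicle wells and 100% = saturating stimulus response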
# TAAR1 ag counter – activates human TAAR1 in antagonist counter-screen; activation, % at 3 µM; hit rate 2% among 2,400; AID 651955; hTAAR1 cell line, fluorescence activation, agonist mode; shares compounds with TAAR1 antagonist; in the data active = activation above about 37%;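 also: CHO cells stably expressing TAAR1 with calcium dye readout; 0% = DMSO vehicle and 100% = full agonist response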
# * = called active by the depositor; · = not tested or not shown.
SMILES,HCV core dimer,HCV NS3 hel inh,TAAR1 antagonist,TAAR1 agonist,rCAG binder,TAAR1 nonsel count,TAAR1 ant conf,Ga16 ag counter,TAAR1 ag counter
O=C1NC(c2cccc(C(F)(F)F)c2)c2c(-c3ccccc3)n[nH]c21 (configuration not stated),·,·,9,0,2,·,·,·,·
C=CCN(c1ccc(OC)cc1)S(=O)(=O)c1ccc(Cl)c(C(=O)OCC(=O)NC2CC2)c1,-2,-14,7,2,-4,·,·,·,·
CN(C)c1ccc(C(C(=O)NCC2CCCO2)N(Cc2ccco2)C(=O)c2snc(C(N)=O)c2N)cc1 (configuration not stated),-4,-1,67*,20,-2,34*,52*,9,11
COc1ccc(C2CCC3(CCC(=O)N3CCOC(=O)NCc3ccc(Cl)cc3)CC2)cc1 (configuration not stated),·,·,·,·,3,·,·,·,·
CCOC(=O)[C@]12CCCCC/C=C\1N(CCc1ccc(Cl)cc1)C(=O)[C@H]2CC(=O)NCCC(C)C,·,·,·,·,2,·,·,·,·
COC(=O)[C@]12C[C@H](CC(=O)NCCc3ccccc3OC)C(=O)N(CCc3ccc(OC)c(OC)c3)C1=C[C@H](C(C)(C)C)O[C@@H]2C,·,·,·,·,2,·,·,·,·
Brc1ccc(CSc2ccc3nnc(-c4cccnc4)n3n2)cc1,13,-10,60*,7,-4,25*,39,9,13
Cc1ccccc1CSCCC(=O)NCCC1=CCCCC1,-6,2,53*,7,-6,8,39,3,5
O=C(CCCC(=O)NN=Cc1ccccc1Cl)NN=Cc1ccccc1Cl,·,·,51*,1,-2,20,27,1,1
COc1ccc(NC(=O)c2cc(-c3cc(C)c(C)cc3O)n[nH]2)c(OC)c1,7,10,-12,3,22,·,·,·,·
FC(F)(F)c1ccc(Cn2ccc3ccc(-c4ccc5ccn(Cc6ccccc6)c5c4)cc32)cc1,·,·,·,·,26,·,·,·,·
COC(=O)[C@]12C[C@H](CC(=O)N3CCN(C(=O)C4CC4)CC3)C(=O)N(Cc3ccc(Cl)cc3Cl)C1=C[C@H](COCc1ccccc1)O[C@@H]2C,·,·,·,·,10,·,·,·,·
CSc1ccc(CCNC(=O)CN2C(=O)c3cccnc3Oc3ccc(C)cc32)cc1,-2,-6,74*,8,-1,25*,53*,7,9
Cc1cccc(NC(=O)C2CCN(S(=O)(=O)c3cccc4nsnc34)CC2)c1,0,-8,13,6,5,·,·,·,·
S=C(NC1CCCCC1)N(CCc1nc2ccccc2[nH]1)C1CCCC1,7,-8,54*,10,-4,28*,37,6,1
CCCCCCC12C(=Cc3cc4c(cc31)OCCO4)c1cc(OC)c(OC)cc1C(CC(=O)OC)N2C(=O)OC (configuration not stated),·,·,-9,2,7,·,·,·,·
CSc1ccc(Cn2c(C)c(C(=O)NCc3ccc(Cl)c(Cl)c3)sc2=O)cc1,·,·,19,1,7,·,·,·,·
COc1ccc(C(C(=O)NC2CCCCC2)N(Cc2ccco2)C(=O)c2snc(C(N)=O)c2N)cc1 (configuration not stated),·,-11,71*,15,-1,31*,53*,9,8
COc1cc2c(cc1OC)-c1nnc(-c3cccs3)n1C(C)(C)C2,6,5,50*,1,-3,8,38,3,-2
COC(=O)c1c(-c2ccc(F)cc2)csc1NC(=O)c1ccco1,14,-1,58*,0,8,4,25,2,6
COc1ccc(C(=O)OCCN2CCN(C3CN(Cc4cn(Cc5ccccc5C(F)(F)F)nn4)S(=O)(=O)C3)CC2)cc1OC (configuration not stated),·,·,·,·,0,·,·,·,·
COc1ccc(-c2csc3ncnc(N4CCN(c5ccccc5OC)CC4)c23)cc1,9,-19,62*,1,6,27*,41,5,10
COC(=O)C1=C(C)N(Cc2ccccc2C(F)(F)F)C(=NCc2cc(OC)c(OC)c(OC)c2)NC1c1cccc(C(F)(F)F)c1 (configuration not stated),·,·,-12,7,-2,·,·,·,·
COc1ccc2nc(C)cc(SCC(=O)NNC(=O)COc3cccc4ccccc34)c2c1,-6,-49,71*,19,11,46*,56*,9,8
CCOc1ccc(N(CC(=O)Nc2c(C)n(C)n(-c3ccccc3)c2=O)S(=O)(=O)c2ccc(C(C)(C)C)cc2)cc1,·,·,·,·,4,·,·,·,·
SMILES,HCV core dimer,HCV NS3 hel inh,TAAR1 antagonist,TAAR1 agonist,rCAG binder,TAAR1 nonsel count,TAAR1 ant conf,Ga16 ag counter,TAAR1 ag counter
CS(=O)(=O)N1CCN(c2ccc(NC(=O)COc3ccccc3[N+](=O)[O-])cc2)CC1,11,6,63*,20,-1,28*,42,12*,11
COc1cc2oc3ccc(C#Cc4ccccn4)cc3c(=O)c2cc1OC,-25,·,5,10,11,·,·,·,·
CC(=O)Nc1ccc(NC(=O)CSc2nnc(-c3cccs3)o2)cc1,·,·,·,·,4,·,·,·,·
CCn1c(=NC(=O)c2cccc(N3C(=O)CCC3=O)c2)sc2c(C)ccc(OC)c21,14,-15,60*,12,3,30*,47,6,6
COC(=O)C/C=C/[C@H](C)[C@@H](NC(=O)C(F)(F)F)c1ccccc1Br,·,·,·,·,2,·,·,·,·
O=C(Nc1ccccc1N1CCOCC1)c1cc(-c2ccncc2)nc2ccccc12,10,-7,63*,16,2,27*,44,8,9
O=C1/C(=C/c2ccc(O)cc2)SC(=S)N1CC1CCCO1 (configuration not stated),-5,8,29,30,-5,·,·,·,·
C=CC[C@@H](Cc1ccc(F)cc1)C(=O)OC[C@@H]1CCCN1C(=O)[C@@H](CC=C)CC(=O)N[C@H](CO)Cc1ccccc1,·,·,66*,26,-7,36*,34,9,9
CS(=O)c1nc(-c2ccc(Br)cc2)cc(-c2ccccc2)c1C#N (configuration not stated),37,-1,70*,-2,-4,27*,53*,4,2
CC(C)(C)NC(=O)CSc1nc2ccc(NC(=O)CSc3nnnn3Cc3ccccc3)cc2s1,22,-11,49*,15,9,36*,26,10,5
COc1ccc(/C=N/Nc2ccc([N+](=O)[O-])cc2)cc1Cn1cc([N+](=O)[O-])cn1,26,11,55*,10,8,26*,28,6,4
O=C(CSc1nc2ccccc2n1Cc1ccccc1)NN=C/C=C/c1ccccc1,·,·,·,·,8,·,·,·,·

# Bioassay records deposited in PubChem BioAssay by The Scripps Research Institute Molecular Screening Center.
